# Columns and labels:
# [1] = AUC (0 to 24 hrs) in dog at 1 mg/kg, iv; type: ADME, organism-based, Canis lupus familiaris; set-up: time < 24 hr, dose 1 mg/kg, route intravenous; conditions: in vivo
# [2] = Protein binding in mouse plasma; type: ADME, cell-free; conditions: read-out: PPB (converted)
# [3] = Tmax in non-fasting diet-induced obese cynomolgus monkey administered via oral gavage; type: ADME, Macaca fascicularis; conditions: in vivo
# Cytochrome P450 2C19 = Cytochrome P450 2C19 (Homo sapiens, UniProt P33261); assay: Inhibition of CYP2C19 (unknown origin); type: ADME
# Rattus norvegicus [4] = assay: Renal toxicity in rat at 300 mg/kg for 2 weeks; type: organism-based; conditions: in vivo, 336 h
# In short: (§1)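 Exploratory rat toxicology study lasting 2 weeks, with 300 mg/kg as the highest dose given. The study assessed hypokalemia, plasma volume expansion, hypertension and renal toxicity.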
# Cytochrome P450 2C9 = Cytochrome P450 2C9 (Homo sapiens, UniProt P11712); assay: Inhibition of CYP2C9 (unknown origin); type: ADME
# Rattus norvegicus [5] = assay: Apparent elimination half life in rat at […], iv; type: ADME, organism-based; conditions: in vivo
# [6] = molecular target: 11-beta-hydroxysteroid dehydrogenase 1 (Mus musculus, UniProt P50172); assay: Inhibition of 11beta-HSD1 in mouse 3T3L1 cells; type: cell-based
# In short: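 Mouse adipocyte-like 3T3-L1 cell line, not genetically manipulated, so that inhibition acts on the cells' native mouse 11β-HSD1 activity.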
# hERG = hERG (Homo sapiens, UniProt Q12809); assay: Inhibition of human ERG at 30 uM by patch clamp assay relative to control
# In short: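 hERG channel, patch clamp; percent inhibition at 30 μM.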
# [7] = Apparent elimination half life in cynomolgus monkey at 1 mg/kg, iv; type: ADME, organism-based, Macaca fascicularis; conditions: in vivo, read-out: betat1/2(app) (converted)
# [8] = Total plasma clearance in cynomolgus monkey at 1 mg/kg, iv; type: ADME, organism-based, Macaca fascicularis
# Cytochrome P450 2C8 = Cytochrome P450 2C8 (Homo sapiens, UniProt P10632); assay: Inhibition of CYP2C8 (unknown origin); type: ADME
# [9] = Volume of distribution at steady state in cynomolgus monkey at 1 mg/kg, iv; type: ADME, organism-based, Macaca fascicularis; conditions: in vivo, read-out: Vdss
# Mus musculus = assay: In vivo inhibition of 11beta-HSD1 in po dosed non-fasting diet-induced obese mouse assessed as plasma concentration required to show decrease in corticosterone excursion pretreated for 60 mins followed by DHC administration measured up to 120 mins by enzyme immunosorbent assay; type: functional, organism-based
# In short: (§2)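 Nonfasting diet-induced obese male mice, groups of n = 6 matched for body weight. Tail bleed at −60 min, then oral dosing with vehicle (0.5% Methocel, 0.1% Tween 80 in water) or drug. DHC 10 mg/kg given orally 60 min later. Bleeds at 30, 60 and 120 min after DHC. Plasma corticosterone measured by enzyme immunosorbent assay. Drug levels measured in terminal bleed samples.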
# [10] = molecular target: 11-beta-hydroxysteroid dehydrogenase 1 (Rattus norvegicus, UniProt P16232); assay: Inhibition of rat 11beta-HSD1
# Rattus norvegicus [11] = assay: Toxicity in rat assessed as plasma volume expansion at 300 mg/kg for 2 weeks; type: organism-based; conditions: in vivo, 336 h; in short: as §1
# [12] = AUC (0 to 24 hrs) in cynomolgus monkey at 1 mg/kg, iv; type: ADME, organism-based, Macaca fascicularis; set-up: dose 1 mg/kg, time < 24 hr, route intravenous; conditions: in vivo
# [13] = Inhibition of cynomolgus monkey 11beta-HSD2; set-up: species or system Macaca fascicularis
# Cytochrome P450 2E1 = Cytochrome P450 2E1 (Homo sapiens, UniProt P05181); assay: Inhibition of CYP2E1 (unknown origin); type: ADME
# Plasma [14] = assay: Fraction unbound in cynomolgus monkey plasma at 1 mg/kg after 24 hrs; type: ADME, organism-based, Macaca fascicularis; conditions: in vivo
# [15] = MRT in cynomolgus monkey at 1 mg/kg, iv; type: ADME, organism-based, Macaca fascicularis; conditions: in vivo
# [16] = Metabolic stability in human liver microsomes assessed as UGT-mediated glucuronidation of compound by measuring half life in presence of UDPGA; type: ADME
# In short: (§3)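 Liver microsomal glucuronidation incubations in the presence of UDPGA; parent half-life determined.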
# [17] = Protein binding in dog plasma; type: ADME, cell-free, Canis lupus familiaris; conditions: read-out: PPB (converted)
# Plasma [18] = assay: Drug metabolism in rat plasma assessed as ketone A formation at […], iv; type: ADME, organism-based; conditions: in vivo
# [19] = Volume of distribution at steady state in dog at 1 mg/kg, iv; type: ADME, organism-based, Canis lupus familiaris; conditions: in vivo, read-out: Vdss
# [20] = Metabolic stability in mouse liver microsomes assessed as UGT-mediated glucuronidation of compound by measuring half life in presence of UDPGA; type: ADME; in short: as §3
# [21] = MRT in dog at 1 mg/kg, iv; type: ADME, organism-based, Canis lupus familiaris; conditions: in vivo
# [22] = Half life in human liver microsomes; type: ADME, microsome
# In short: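 Human liver microsome incubation; parent half-life determined.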
# [23] = Protein binding in cynomolgus monkey plasma; type: ADME, cell-free, Macaca fascicularis; conditions: read-out: PPB (converted)
# [24] = Apparent elimination half life in dog at 1 mg/kg, iv; type: ADME, organism-based, Canis lupus familiaris; conditions: in vivo, read-out: betat1/2(app) (converted)
# [25] = Permeability from apical to basolateral side in human Caco2 cells; type: ADME, cell-based; conditions: Caco-2, read-out: permeability
# [26] = Volume of distribution at steady state in mouse at 5 mg/kg, iv; type: ADME, organism-based; conditions: in vivo, read-out: Vdss
# [27] = Oral bioavailability in dog at 2 mg/kg; type: ADME, organism-based, Canis lupus familiaris; conditions: in vivo
# [28] = Permeability from basolateral to apical side in human Caco2 cells; type: ADME, cell-based; conditions: Caco-2, read-out: permeability
# [29] = molecular target: 11-beta-hydroxysteroid dehydrogenase type 2 (Rattus norvegicus, UniProt P50233); assay: Inhibition of rat 11beta-HSD2
# Cynomolgus monkey [30] = assay: Toxicity in cynomolgus monkey assessed as HPA axis activation by measuring cortisol level at 1 to 10 mg/kg for 7 days; type: organism-based, Macaca fascicularis; conditions: in vivo, 168 h
# Plasma [31] = assay: Drug uptake in po dosed non-fasting diet-induced obese mouse plasma after 3 hrs; type: ADME, organism-based; conditions: in vivo; in short: as §2
# Plasma [32] = assay: Drug metabolism in dog plasma assessed as ketone A formation at 1 mg/kg, iv; type: ADME, organism-based, Canis lupus familiaris; conditions: in vivo
# [33] = Oral bioavailability in rat at 10 mg/kg; type: ADME, organism-based; conditions: in vivo
# [34] = Protein binding in rat plasma; type: ADME, cell-free; conditions: read-out: PPB (converted)
# Cynomolgus monkey [35] = assay: In vivo inhibition of 11beta-HSD1 in non-fasting diet-induced obese cynomolgus monkey assessed as decrease in corticosterone excursion in plasma pretreated via oral gavage for 30 mins followed by DHC administration measured up to 60 mins by enzyme immunosorbent assay; type: functional; conditions: Macaca fascicularis
# In short: (§4)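 Cynomolgus monkeys given test compound at a predetermined time before the experiment, chosen from its pharmacokinetics. Substrate DHC (rodent substrate, used in place of cortisone) given afterwards. Blood sampled at various times. Design otherwise similar to the mouse DHC challenge.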
# [36] = molecular target: 11-beta-hydroxysteroid dehydrogenase type 2 (Homo sapiens, UniProt P80365); assay: Inhibition of human 11beta-HSD2 up to 30 uM
# In short: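 Human 11β-HSD2 counter-screen in vitro; compound tested up to 30 μM.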
# Cynomolgus monkey [37] = assay: In vivo inhibition of 11beta-HSD1 in non-fasting diet-induced obese cynomolgus monkey assessed as plasma concentration required to show decrease in corticosterone excursion pretreated via oral gavage for 30 mins followed by DHC administration measured up to 60 mins by enzyme immunosorbent assay; type: functional, organism-based; conditions: Macaca fascicularis; in short: as §4
# Cytochrome P450 2D6 = Cytochrome P450 2D6 (Homo sapiens, UniProt P10635); assay: Inhibition of CYP2D6 (unknown origin); type: ADME
# [38] = Metabolic stability in cynomolgus monkey liver microsomes assessed as UGT-mediated glucuronidation of compound by measuring half life in presence of UDPGA; type: ADME, Macaca fascicularis; in short: as §3
# in vivo = conditions: mouse, adipose tissue / plasma, iv, 5 mg/kg
# [39] = Total plasma clearance in mouse at 5 mg/kg, iv; type: ADME, organism-based
# Cynomolgus monkey [40] = assay: Toxicity in cynomolgus monkey assessed as HPA axis activation by measuring DHEAS level at 1 to 10 mg/kg for 7 days; type: organism-based, Macaca fascicularis; conditions: in vivo, 168 h
# Cytochrome P450 2C9, sequence (P11712 whole entry): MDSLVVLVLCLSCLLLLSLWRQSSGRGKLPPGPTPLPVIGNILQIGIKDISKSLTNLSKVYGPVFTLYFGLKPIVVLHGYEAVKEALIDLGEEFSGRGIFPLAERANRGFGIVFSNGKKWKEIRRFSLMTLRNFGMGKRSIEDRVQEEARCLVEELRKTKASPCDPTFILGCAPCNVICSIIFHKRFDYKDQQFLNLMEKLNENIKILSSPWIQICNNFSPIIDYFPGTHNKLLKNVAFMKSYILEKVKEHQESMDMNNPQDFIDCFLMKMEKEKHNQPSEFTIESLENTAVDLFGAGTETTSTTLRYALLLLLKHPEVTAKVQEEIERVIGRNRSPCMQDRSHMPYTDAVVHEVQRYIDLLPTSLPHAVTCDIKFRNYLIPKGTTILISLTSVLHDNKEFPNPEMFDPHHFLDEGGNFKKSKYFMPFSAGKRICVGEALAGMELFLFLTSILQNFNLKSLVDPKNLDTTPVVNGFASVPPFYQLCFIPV
# 11-beta-hydroxysteroid dehydrogenase 1 (Mus musculus, UniProt P50172), sequence (P50172 whole entry): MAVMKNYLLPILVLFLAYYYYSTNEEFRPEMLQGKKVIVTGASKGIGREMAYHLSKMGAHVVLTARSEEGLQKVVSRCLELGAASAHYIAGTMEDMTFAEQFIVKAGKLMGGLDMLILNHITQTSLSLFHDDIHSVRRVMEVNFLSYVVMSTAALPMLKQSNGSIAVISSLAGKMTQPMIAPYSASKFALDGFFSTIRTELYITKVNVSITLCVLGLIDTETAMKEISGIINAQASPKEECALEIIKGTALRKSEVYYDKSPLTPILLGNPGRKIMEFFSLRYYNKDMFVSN
# hERG, sequence (Q12809 whole entry): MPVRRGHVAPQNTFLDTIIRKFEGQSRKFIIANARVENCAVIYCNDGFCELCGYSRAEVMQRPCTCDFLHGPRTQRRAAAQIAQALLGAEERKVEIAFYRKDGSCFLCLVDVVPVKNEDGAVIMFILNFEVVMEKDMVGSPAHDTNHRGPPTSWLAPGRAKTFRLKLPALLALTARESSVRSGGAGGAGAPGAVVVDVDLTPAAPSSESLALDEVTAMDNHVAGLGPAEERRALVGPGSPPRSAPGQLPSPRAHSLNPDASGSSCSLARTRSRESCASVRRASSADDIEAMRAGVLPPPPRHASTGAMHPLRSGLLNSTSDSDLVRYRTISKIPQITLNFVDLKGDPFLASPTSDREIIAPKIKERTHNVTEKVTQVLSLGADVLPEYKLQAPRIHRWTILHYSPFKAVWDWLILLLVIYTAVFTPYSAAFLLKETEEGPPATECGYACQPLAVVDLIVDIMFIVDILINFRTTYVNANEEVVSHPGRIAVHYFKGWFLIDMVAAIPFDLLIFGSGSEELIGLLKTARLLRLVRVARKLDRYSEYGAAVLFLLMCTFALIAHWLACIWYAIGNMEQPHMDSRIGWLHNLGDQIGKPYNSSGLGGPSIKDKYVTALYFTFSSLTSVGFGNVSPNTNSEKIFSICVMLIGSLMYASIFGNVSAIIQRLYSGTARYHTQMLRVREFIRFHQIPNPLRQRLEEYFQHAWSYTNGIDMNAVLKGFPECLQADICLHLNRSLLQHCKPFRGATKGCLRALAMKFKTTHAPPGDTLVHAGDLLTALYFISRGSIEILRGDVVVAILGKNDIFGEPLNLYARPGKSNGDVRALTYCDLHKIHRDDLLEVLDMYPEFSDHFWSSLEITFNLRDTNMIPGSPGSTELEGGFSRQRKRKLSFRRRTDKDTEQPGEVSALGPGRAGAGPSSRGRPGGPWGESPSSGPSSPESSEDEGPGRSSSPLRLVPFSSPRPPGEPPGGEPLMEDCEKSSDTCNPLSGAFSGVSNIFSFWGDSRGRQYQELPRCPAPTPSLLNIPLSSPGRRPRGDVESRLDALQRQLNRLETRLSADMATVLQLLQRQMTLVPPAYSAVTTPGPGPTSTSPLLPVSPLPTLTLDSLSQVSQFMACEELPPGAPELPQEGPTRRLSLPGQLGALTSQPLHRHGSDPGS
# 11-beta-hydroxysteroid dehydrogenase 1 (Rattus norvegicus, UniProt P16232), sequence (P16232 whole entry): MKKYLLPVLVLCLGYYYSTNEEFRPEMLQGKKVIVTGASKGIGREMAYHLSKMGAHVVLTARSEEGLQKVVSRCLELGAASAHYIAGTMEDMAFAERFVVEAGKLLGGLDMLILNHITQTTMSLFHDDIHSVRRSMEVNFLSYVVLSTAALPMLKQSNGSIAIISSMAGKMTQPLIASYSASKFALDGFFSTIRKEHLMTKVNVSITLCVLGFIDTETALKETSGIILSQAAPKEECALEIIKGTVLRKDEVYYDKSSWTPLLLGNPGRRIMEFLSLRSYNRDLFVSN
# Cytochrome P450 2C19, sequence (P33261 whole entry): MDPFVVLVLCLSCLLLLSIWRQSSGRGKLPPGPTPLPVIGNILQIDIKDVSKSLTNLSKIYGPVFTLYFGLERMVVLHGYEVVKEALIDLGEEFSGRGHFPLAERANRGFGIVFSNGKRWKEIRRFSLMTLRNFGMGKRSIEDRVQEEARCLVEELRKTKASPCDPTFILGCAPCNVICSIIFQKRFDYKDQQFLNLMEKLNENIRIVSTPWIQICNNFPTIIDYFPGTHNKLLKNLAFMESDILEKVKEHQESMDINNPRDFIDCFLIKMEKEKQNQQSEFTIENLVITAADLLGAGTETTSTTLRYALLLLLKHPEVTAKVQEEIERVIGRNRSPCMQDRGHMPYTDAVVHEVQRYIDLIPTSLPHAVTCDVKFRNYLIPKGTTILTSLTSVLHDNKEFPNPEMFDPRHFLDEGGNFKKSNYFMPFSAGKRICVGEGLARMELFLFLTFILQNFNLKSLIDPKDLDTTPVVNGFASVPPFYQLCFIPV
# 11-beta-hydroxysteroid dehydrogenase type 2 (Homo sapiens, UniProt P80365), sequence (P80365 whole entry): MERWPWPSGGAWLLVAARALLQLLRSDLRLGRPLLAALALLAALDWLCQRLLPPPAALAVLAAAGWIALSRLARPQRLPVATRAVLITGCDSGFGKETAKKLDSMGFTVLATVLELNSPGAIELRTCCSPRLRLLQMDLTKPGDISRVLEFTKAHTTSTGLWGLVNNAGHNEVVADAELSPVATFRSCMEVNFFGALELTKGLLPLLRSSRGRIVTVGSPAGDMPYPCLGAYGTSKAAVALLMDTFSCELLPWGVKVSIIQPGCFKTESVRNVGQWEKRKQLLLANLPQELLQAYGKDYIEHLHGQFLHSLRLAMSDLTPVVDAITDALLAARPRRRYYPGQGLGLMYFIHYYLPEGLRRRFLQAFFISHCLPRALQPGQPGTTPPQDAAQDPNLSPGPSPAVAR
# Cytochrome P450 2E1, sequence (P05181 whole entry): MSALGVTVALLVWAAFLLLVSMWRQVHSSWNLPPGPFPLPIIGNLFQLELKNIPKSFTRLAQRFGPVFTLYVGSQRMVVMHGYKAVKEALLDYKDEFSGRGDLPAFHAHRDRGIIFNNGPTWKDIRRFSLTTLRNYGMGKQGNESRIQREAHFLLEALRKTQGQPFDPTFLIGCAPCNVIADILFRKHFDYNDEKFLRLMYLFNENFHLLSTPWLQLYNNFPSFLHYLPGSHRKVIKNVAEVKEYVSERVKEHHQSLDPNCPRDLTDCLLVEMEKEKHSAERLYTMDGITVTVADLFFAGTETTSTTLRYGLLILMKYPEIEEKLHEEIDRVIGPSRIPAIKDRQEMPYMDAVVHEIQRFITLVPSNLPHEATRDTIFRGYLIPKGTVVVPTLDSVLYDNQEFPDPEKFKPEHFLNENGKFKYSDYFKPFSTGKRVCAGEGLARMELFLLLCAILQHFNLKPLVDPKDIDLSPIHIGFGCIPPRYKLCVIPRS
# 11-beta-hydroxysteroid dehydrogenase type 2 (Rattus norvegicus, UniProt P50233), sequence (P50233 whole entry): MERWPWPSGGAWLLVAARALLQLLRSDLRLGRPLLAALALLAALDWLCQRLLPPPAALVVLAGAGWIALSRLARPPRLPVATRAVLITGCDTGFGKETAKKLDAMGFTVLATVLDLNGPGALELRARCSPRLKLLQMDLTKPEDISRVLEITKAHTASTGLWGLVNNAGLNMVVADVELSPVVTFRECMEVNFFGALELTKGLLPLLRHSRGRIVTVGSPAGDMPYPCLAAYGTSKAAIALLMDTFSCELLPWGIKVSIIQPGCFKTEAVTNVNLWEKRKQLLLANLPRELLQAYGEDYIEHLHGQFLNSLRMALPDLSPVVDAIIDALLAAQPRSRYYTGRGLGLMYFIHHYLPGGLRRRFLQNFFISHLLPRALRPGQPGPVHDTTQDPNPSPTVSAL
# Cytochrome P450 2D6, sequence (P10635 whole entry): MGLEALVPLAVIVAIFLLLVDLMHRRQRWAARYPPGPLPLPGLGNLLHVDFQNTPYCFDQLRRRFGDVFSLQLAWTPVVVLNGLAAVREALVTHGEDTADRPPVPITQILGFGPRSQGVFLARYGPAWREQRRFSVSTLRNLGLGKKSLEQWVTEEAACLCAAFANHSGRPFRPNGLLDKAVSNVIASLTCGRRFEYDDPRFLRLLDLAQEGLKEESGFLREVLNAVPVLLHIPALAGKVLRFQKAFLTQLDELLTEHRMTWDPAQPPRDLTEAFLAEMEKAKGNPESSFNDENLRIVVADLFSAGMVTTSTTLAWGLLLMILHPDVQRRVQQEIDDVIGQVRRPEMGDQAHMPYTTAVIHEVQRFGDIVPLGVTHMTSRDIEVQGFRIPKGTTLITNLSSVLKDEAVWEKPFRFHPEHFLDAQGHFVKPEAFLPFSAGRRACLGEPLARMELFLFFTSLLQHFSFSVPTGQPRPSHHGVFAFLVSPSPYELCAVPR
structure (smiles),measurement,setting,value
O=C(CC1(c2ccccc2)C2CC3CC1CC(C2)C3O)N1CC(O)C1 (stereo in doubt; form 2),AUC(0-t) at 24 h,[1],4.6 µM·h
same,fraction unbound,[2],0.37
same,Tmax,[3],0.5 h
same,IC50,Cytochrome P450 2C19,> 40 µM
same,Activity,Rattus norvegicus [4],Non-Toxic
same,IC50,Cytochrome P450 2C9,> 40 µM
same,betat1/2(app),Rattus norvegicus [5],3 h
same,IC50,[6],0.0286 µM
same,inhibition at 30 µM,hERG,10%
same,half-life,[7],6 h
same,clearance,[8],21.2 mL/min/kg
same,IC50,Cytochrome P450 2C8,> 40 µM
same,Vd,[9],4.2 L/kg
same,EC50,Mus musculus,0.85 µM
same,IC50,[10],0.5 µM
same,Activity,Rattus norvegicus [11],Non-Toxic
same,AUC(0-t) at 24 h,[12],2.3 µM·h
same,IC50,[13],48 µM
same,IC50,Cytochrome P450 2E1,> 40 µM
same,Cp(f),Plasma [14],2 nM
same,MRT,[15],3.3 h
same,half-life,[16],> 3.33 h
same,fraction unbound,[17],0.43
same,Drug metabolism,Plasma [18],Metabolite_Detected
same,Vd,[19],3 L/kg
same,half-life,[20],> 3.33 h
same,MRT,[21],3.5 h
same,half-life,[22],2.02 h
same,fraction unbound,[23],0.32
same,half-life,[24],7.4 h
same,Papp A→B,[25],10.5 ×10⁻⁶ cm/s
same,Vd,[26],2 L/kg
same,bioavailability,[27],72%
same,Papp B→A,[28],28.5 ×10⁻⁶ cm/s
same,IC50,[29],3.5 µM
same,Activity,Cynomolgus monkey [30],Non-Toxic
same,Drug uptake,Plasma [31],Dose-dependent effect
same,Drug metabolism,Plasma [32],Metabolite_Detected
same,bioavailability,[33],20%
same,fraction unbound,[34],0.35
same,ED50,Cynomolgus monkey [35],0.12 mg/kg
same,inhibition (INH),[36],Not Active
same,EC50,Cynomolgus monkey [37],0.075 µM
same,IC50,Cytochrome P450 2D6,> 40 µM
same,half-life,[38],> 3.33 h
same,Kp,in vivo,0.15
same,clearance,[39],50 mL/min/kg
same,Activity,Cynomolgus monkey [40],Non-Toxic
